Laboratory results as given in article PMC4832855 (Cancer Science, 2016).
Values joined by “and” are separate entries in the source; they are usually repeats but may differ in a detail not shown here. Equal values may be shown once.

Tests used:
[1] = system: human multiple myeloma cell lines (KMS‐12‐BM, LP‐1, NCI‐H929); assay: Anti-proliferative activity; format: cell-based; conditions: 72 h
[2] = system: p381; assay: Kinase inhibition profiling at 100 nmol/L; format: biochemical, human; conditions: p381, 100 nmol/L
[3] = target: Lck (Homo sapiens, UniProt P06239); assay: Kinase inhibition profiling at 100 nmol/L; format: biochemical; conditions: read-out: Inhibition at 100 nmol/L
[4] = target: Jak2 (Homo sapiens, UniProt O60674); assay: Kinase inhibition profiling at 100 nmol/L; format: biochemical
Jak2, sequence (O60674 whole entry): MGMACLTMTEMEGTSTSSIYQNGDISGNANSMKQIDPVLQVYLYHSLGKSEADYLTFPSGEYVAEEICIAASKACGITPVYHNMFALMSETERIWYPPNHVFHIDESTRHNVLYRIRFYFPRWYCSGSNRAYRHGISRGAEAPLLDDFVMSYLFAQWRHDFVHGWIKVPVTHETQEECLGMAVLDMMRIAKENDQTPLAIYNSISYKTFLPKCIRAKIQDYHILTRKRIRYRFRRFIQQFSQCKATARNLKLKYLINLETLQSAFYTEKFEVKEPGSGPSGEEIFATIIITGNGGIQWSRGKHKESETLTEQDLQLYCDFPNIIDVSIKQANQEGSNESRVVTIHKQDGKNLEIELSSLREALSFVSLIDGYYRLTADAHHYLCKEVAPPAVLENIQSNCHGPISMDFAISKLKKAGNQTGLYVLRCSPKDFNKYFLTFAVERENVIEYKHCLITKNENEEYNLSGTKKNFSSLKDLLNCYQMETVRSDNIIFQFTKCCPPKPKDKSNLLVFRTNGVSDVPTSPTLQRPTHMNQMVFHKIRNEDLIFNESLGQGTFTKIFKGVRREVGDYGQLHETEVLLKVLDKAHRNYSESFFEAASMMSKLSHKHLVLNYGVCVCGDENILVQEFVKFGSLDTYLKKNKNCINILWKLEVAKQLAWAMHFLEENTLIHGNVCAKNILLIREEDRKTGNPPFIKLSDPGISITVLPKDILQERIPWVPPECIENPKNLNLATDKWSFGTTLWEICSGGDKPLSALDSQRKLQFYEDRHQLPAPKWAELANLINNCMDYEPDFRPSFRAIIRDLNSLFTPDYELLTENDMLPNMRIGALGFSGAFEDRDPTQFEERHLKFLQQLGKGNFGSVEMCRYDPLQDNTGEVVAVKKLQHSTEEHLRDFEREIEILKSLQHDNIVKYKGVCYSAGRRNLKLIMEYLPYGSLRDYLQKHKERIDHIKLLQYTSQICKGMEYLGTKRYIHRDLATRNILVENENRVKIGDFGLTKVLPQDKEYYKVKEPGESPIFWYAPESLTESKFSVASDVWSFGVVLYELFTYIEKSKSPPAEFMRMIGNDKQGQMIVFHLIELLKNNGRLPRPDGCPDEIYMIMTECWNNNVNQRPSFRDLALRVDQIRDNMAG

[5] = target: focal adhesion kinase (Homo sapiens, UniProt Q05397); assay: Kinase inhibition profiling at 100 nmol/L; format: biochemical; conditions: read-out: Inhibition at 100 nmol/L
focal adhesion kinase, sequence (Q05397 whole entry): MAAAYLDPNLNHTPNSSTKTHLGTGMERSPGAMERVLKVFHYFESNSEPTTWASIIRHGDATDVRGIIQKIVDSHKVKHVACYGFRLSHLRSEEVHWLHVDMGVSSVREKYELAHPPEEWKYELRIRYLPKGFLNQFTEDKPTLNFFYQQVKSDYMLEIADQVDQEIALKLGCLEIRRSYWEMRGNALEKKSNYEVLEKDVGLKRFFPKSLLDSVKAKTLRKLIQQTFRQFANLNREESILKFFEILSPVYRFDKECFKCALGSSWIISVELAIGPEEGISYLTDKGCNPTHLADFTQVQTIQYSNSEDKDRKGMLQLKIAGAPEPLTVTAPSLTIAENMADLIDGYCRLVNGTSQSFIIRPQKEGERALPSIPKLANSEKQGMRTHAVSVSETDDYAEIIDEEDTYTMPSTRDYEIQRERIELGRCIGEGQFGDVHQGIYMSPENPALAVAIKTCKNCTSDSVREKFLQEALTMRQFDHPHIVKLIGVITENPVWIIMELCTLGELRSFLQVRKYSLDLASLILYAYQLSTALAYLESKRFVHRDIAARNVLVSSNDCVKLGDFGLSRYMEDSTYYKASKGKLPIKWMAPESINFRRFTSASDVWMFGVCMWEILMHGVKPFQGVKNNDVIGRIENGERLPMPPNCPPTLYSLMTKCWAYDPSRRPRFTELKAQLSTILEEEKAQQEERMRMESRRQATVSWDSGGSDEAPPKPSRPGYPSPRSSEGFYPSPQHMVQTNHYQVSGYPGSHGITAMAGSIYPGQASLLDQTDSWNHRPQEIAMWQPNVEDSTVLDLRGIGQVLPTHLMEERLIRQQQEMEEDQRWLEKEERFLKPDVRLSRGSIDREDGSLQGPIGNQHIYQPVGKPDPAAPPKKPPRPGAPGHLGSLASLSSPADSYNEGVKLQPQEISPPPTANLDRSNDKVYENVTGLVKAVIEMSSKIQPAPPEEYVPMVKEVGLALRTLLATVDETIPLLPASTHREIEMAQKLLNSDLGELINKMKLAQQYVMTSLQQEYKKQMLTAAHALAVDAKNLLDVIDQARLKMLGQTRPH

[6] = system: SCID mice; assay: Hyperglycemia and hyperinsulinemia in mice; format: in vivo, mouse; conditions: oral 10, 20, 40, 80 mg/kg
[7] = system: IGF‐1‐induced tyrosine phosphorylation of IGF‐1R in HT‐29/GFP cells; assay: In vitro signal transduction assay; format: cell-based, human; conditions: 30 nmol/L, 2 hours
Outline: (§1)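 HT-29/GFP colon cancer cells in culture exposed to test compound, then stimulated with human IGF-1 or human insulin; receptor tyrosine phosphorylation and downstream signalling assessed across a concentration series.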

[8] = system: phosphorylation of Erk in HT‐29/GFP cells; assay: In vitro signal transduction assay; format: cell-based, human; conditions: up to 30 nmol/L
Outline: as §1

[9] = target: IR (Homo sapiens, UniProt P06213); assay: Kinase inhibition profiling at 100 nmol/L; format: biochemical; conditions: read-out: Inhibition at 100 nmol/L
[10] = target: fms‐like tyrosine kinase‐3 (Homo sapiens, UniProt P36888); assay: Kinase inhibition profiling at 100 nmol/L; format: biochemical; conditions: read-out: Inhibition at 100 nmol/L
[11] = system: panel of human malignant cell lines; assay: Correlation of antiproliferative activity with anti‐IGF‐1 antibody KM1468; format: cell-based; conditions: range of human malignant cell lines (Fig. S1a)
[12] = target: TrkA (Homo sapiens, UniProt P04629); assay: Kinase inhibition profiling at 100 nmol/L; format: biochemical
TrkA, sequence (P04629 33-796): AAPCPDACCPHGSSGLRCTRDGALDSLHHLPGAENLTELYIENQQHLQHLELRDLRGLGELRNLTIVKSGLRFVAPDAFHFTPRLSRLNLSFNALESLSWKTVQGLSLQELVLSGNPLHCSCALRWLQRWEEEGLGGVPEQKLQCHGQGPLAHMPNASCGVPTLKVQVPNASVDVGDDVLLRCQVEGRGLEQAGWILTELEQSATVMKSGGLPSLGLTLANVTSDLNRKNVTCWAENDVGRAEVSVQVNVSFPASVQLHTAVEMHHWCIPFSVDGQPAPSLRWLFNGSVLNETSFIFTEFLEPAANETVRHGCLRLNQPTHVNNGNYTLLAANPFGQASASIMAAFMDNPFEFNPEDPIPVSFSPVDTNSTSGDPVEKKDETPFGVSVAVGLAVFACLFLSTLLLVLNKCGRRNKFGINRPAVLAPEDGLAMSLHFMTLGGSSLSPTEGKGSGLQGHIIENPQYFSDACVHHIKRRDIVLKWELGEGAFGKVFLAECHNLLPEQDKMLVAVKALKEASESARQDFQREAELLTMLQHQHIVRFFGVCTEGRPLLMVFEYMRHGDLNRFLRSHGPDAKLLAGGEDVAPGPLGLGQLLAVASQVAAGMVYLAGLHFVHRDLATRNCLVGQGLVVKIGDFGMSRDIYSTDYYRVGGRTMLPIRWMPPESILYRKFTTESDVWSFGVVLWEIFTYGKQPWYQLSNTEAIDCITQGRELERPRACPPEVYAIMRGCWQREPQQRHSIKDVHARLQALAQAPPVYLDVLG

[13] = system: patients with advanced solid tumors; assay: Phase I first-in-human study: pharmacodynamics; format: in vivo
Outline: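 Open-label 3+3 dose-escalation/de-escalation study. After a 1-week observation period, the test compound was given orally once daily, continuously, after an overnight fast. On pharmacodynamic sampling days, fasting continued until 2 h post-dose. Plasma glucose and insulin were sampled between days 1 and 29, at pre-dose and at 1, 2 and 24 h post-dose. Only the fasting time points were evaluable.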

[14] = preliminary in vitro and in vivo studies; ref Kyowa Hakko Kirin Co., Tokyo, unpublished data; cited from earlier work
[15] = system: HT‐29/GFP human colon cancer cells; assay: Flow cytometric cell cycle analysis; format: cell-based
[16] = system: insulin‐induced tyrosine phosphorylation of IR in HT‐29/GFP cells; assay: In vitro signal transduction assay; format: cell-based, human; conditions: 10 nmol/L, 2 hours
Outline: as §1

[17] = target: IGF‐1R (Homo sapiens, UniProt P08069); assay: Kinase inhibition profiling at 100 nmol/L; format: biochemical; conditions: read-out: Inhibition at 100 nmol/L
IGF‐1R, sequence (P08069 31-1367): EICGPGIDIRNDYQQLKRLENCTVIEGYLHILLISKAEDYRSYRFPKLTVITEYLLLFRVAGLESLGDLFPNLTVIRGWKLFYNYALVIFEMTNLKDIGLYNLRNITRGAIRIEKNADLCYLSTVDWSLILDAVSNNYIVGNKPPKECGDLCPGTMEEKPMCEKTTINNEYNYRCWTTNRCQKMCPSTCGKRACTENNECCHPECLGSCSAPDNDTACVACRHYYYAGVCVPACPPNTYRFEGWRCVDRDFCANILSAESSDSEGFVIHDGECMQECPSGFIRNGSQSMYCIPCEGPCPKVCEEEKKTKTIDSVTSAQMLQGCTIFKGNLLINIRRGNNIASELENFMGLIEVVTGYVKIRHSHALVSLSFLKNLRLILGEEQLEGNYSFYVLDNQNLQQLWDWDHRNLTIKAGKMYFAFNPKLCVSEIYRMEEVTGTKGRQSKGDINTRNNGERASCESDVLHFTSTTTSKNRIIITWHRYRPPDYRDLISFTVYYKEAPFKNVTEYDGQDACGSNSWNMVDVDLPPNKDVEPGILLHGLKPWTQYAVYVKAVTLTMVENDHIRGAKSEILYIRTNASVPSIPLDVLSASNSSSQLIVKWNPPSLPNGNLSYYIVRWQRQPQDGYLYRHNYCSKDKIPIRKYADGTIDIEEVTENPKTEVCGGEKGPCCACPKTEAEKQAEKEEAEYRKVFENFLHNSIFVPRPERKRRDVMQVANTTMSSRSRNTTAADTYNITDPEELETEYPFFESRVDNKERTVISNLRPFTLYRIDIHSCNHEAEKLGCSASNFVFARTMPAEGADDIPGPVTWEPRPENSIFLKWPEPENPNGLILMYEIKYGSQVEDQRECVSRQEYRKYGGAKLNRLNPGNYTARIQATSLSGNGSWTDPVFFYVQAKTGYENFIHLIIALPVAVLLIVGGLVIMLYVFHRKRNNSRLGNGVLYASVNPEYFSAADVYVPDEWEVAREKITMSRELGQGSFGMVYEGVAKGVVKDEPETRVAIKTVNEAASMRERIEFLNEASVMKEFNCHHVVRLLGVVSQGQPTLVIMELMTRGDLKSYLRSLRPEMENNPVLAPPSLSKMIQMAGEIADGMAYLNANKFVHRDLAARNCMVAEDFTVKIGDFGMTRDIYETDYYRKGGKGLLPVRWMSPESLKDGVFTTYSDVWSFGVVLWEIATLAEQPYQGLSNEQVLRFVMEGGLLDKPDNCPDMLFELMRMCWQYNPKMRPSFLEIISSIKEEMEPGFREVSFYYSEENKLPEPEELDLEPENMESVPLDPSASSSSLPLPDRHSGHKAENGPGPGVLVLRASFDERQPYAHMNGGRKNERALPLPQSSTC

[18] = target: AurA (Homo sapiens, UniProt O14965); assay: Kinase inhibition profiling at 100 nmol/L; format: biochemical
AurA, sequence (O14965 whole entry): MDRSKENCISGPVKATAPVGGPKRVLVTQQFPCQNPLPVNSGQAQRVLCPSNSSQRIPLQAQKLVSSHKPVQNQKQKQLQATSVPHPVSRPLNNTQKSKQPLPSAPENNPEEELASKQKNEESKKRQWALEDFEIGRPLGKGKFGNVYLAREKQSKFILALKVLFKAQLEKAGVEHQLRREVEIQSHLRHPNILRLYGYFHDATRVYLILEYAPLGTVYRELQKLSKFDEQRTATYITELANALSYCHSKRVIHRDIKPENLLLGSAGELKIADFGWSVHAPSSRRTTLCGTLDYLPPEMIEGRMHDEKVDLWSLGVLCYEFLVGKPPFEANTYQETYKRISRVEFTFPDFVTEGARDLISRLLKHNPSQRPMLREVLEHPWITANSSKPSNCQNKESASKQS

[19] = system: HT‐29/GFP human colon cancer cells; assay: Anti-proliferative activity; format: cell-based
[20] = system: phosphorylation of AKT in HT‐29/GFP cells; assay: In vitro signal transduction assay; format: cell-based, human; conditions: same concentration ranges (up to 30 nmol/L)
Outline: as §1

[21] = target: Src (Homo sapiens, UniProt P12931); assay: Kinase inhibition profiling at 100 nmol/L; format: biochemical; conditions: read-out: Inhibition at 100 nmol/L
[22] = Plasma protein binding, equilibrium dialysis; format: in vitro ADME; conditions: human, pH 7.2
[23] = Phase I first-in-human study: pharmacokinetics; format: in vivo; conditions: for half-life / concentration at 1 day / concentration at 28 day / Cmax / Tmax / Vd/F: human, plasma; for Cmax: C max; for Tmax: T max; for Vd/F: VZ/F
[24] = system: advanced solid tumors; assay: Phase I first-in-human study: response; format: in vivo
Outline: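 Open-label phase I in patients with refractory advanced solid tumours; oral once daily after overnight fast for 28 days, 1-week observation, then continuous daily dosing; response assessed every 8 weeks by RECIST version 1.0.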

[25] = system: IGF‐1‐induced tyrosine phosphorylation of IGF‐R in HT‐29/GFP xenograft; assay: In vivo signal transduction assay; parameters: species or system mouse; conditions: 40 mg/kg oral, 2 hours before IGF-1
[26] = ref Kyowa Hakko Kirin Co., Ltd, Tokyo, unpublished data; cited from earlier work
[27] = system: human sarcoma cell lines bearing the EWS/FLI‐1 chromosome translocation (TC‐71, SK‐N‐MC, SK‐ES‐1); assay: Anti-proliferative activity; format: cell-based; conditions: 72 h
[28] = target: EGFR (Homo sapiens, UniProt P00533); assay: Kinase inhibition profiling at 100 nmol/L; format: biochemical; conditions: read-out: Inhibition at 100 nmol/L
[29] = patients, 37.5 and 50 mg, 1 and 2 h post‐dose
[30] = po, 37.5 mg/day, patients, oral 37.5 mg/day, Day 1 (n = 7), mean ± SD
[31] = po, 37.5 mg/day, patients, oral 37.5 mg/day, Day 28 (n = 5), mean ± SD
[32] = patients, oral 37.5 mg/day, Day 28 (n = 5), mean ± SD
[33] = patients, oral 50 mg/day, Day 28 (n = 4), mean ± SD

Cc1ccsc1C(=O)Nc1cc(CN2CCN(C(=O)CO)CC2)ccc1/C=C/c1n[nH]c2ccccc12 [KW‐2450]
GI50 [1]: 11 to 19 nM
Inhibition at 100 nmol/L [2]: –2.5%
inhibition at 0.1 µM [3]: 33.7%
Inhibition at 100 nmol/L ([4]; Jak2, 100 nmol/L): 93.4%
inhibition at 0.1 µM ([4]; read-out: Inhibition at 100 nmol/L, Jak2, 100 nmol/L): > 90%
inhibition at 0.1 µM [5]: > 90%
Plasma glucose level [6]: elevated levels
Plasma insulin level [6]: elevated levels
Inhibition of IGF‐1‐induced tyrosine phosphorylation of IGF‐1R [7]: complete inhibition
Inhibitory activity against phosphorylation of Erk [8]: without any inhibitory activity
inhibition at 0.1 µM [9]: 95.6%
inhibition at 0.1 µM [10]: > 90%
Correlation of degree of in vitro inhibition with that induced by anti‐IGF‐1 antibody KM1468 [11]: highly correlated
Inhibition at 100 nmol/L ([12]; TrkA, 100 nmol/L): 101.1%
inhibition at 0.1 µM ([12]; read-out: Inhibition at 100 nmol/L, TrkA, 100 nmol/L): > 90%
Patients with insulin values above the upper limit of quantitation (300 μU/mL) ([13]; 37.5‐mg cohort): five
Patients with insulin values above the upper limit of quantitation (300 μU/mL) ([13]; 50‐mg cohort): three
Fasting glucose [13, 29]: Elevations in fasting glucose
Fasting insulin [13, 29]: Elevations
Antitumor effect in combination with lapatinib and letrozole [14]: synergistic antitumor effects
Cell cycle distribution ([15]; higher concentrations of 1200 and 2000 nmol/L): G1 and G2/M phase accumulations
Cell cycle distribution ([15]; lower concentrations of 120 and 400 nmol/L): G1 phase accumulation
Inhibition of insulin‐induced tyrosine phosphorylation of IR [16]: significant degree of inhibition
inhibition at 0.1 µM [17]: 94.1%
Inhibition at 100 nmol/L ([18]; AurA, 100 nmol/L): 99.5%
inhibition at 0.1 µM ([18]; read-out: Inhibition at 100 nmol/L, AurA, 100 nmol/L): > 90%
GI50 [19]: 380 nM
Inhibition of phosphorylation of AKT downstream to IGF‐1R or IR [20]: inhibited phosphorylation of AKT
inhibition at 0.1 µM [21]: 53.8%
fraction unbound at 6 h [22]: 0.009 to 0.016
half-life ([23]; oral, 50 mg, Mean elimination half‐life, range across dose levels and day measured, patients, 37.5 and 50 mg, days 1 and 28): 584 to 780 min
concentration at 1 day ([23]; po, 37.5 mg/day): 608 ng/mL
concentration at 28 day ([23]; po, 37.5 mg/day): 890 ng/mL
Cmax [23, 30]: 2330 ± 921 ng/mL
Cmax [23, 31]: 2370 ± 1010 ng/mL
Tmax [23, 30]: 2.29 ± 0.95 h
Tmax [23, 31]: 1.99 ± 1.22 h
Vd/F ([23]; po, 37.5 mg/day, patients, oral 37.5 mg/day, Day 1, n = 5, mean ± SD): 19.6 ± 2.91 L
Vd/F ([23]; po, 37.5 mg/day, patients, oral 37.5 mg/day, Day 28, n = 4, mean ± SD): 23.7 ± 3.89 L
half-life ([23]; po, 37.5 mg/day, t 1/2, patients, oral 37.5 mg/day, Day 1, n = 5, mean ± SD): 606 ± 185 min
half-life ([23]; po, 37.5 mg/day, t 1/2, patients, oral 37.5 mg/day, Day 28, n = 4, mean ± SD): 584 ± 161 min
concentration at 1 day ([23]; po, 50 mg/day): 671 ng/mL
concentration at 28 day ([23]; po, 50 mg/day): 701 ng/mL
Mean maximum plasma concentration, molar equivalent ([23]; patients, 37.5 mg/day, days 1 and 28): 3385 to 3440 nmol/L
Mean elimination half‐life, range across dose levels and day measured ([23]; patients, 37.5 and 50 mg, days 1 and 28): 10 to 13 h
C min (trough plasma concentration) ([23]; patients, oral 37.5 mg/day, Day 1 (n = 7), mean ± SD): 608 ± 679 ng/mL
CL/F ([23]; patients, oral 37.5 mg/day, Day 1, n = 5, mean ± SD): 1.45 ± 0.53 L/h
C min (trough plasma concentration) [23, 32]: 890 ± 1173 ng/mL
CL/F [23, 32]: 1.56 ± 0.88 L/h
R, accumulation ratio (AUC0–24 on day 28/AUC0–24 on day 1) [23, 32]: 1.57 and 1.57 ± 0.80
C min (trough plasma concentration) ([23]; patients, oral 50 mg/day, Day 1 (n = 6), mean ± SD): 671 ± 517 ng/mL
CL/F ([23]; patients, oral 50 mg/day, Day 1, n = 5, mean ± SD): 1.48 ± 0.97 L/h
C min (trough plasma concentration) [23, 33]: 701 ± 462 ng/mL
CL/F [23, 33]: 1.69 ± 0.47 L/h
R, accumulation ratio (AUC0–24 on day 28/AUC0–24 on day 1) [23, 33]: 1.27 and 1.27 ± 0.37
Median progression‐free survival ([24]; 37.5 mg/day): 65.0 days
Patients with stable disease ([24]; 37.5 mg/day): 1 n
Median progression‐free survival ([24]; 50 mg/day): 141 days
Patients with stable disease ([24]; 50 mg/day): 3 n
Complete or partial responses ([24]; 10 patients evaluable for response): no complete or partial responses
Patients with stable disease ([24]; 10 patients evaluable for response, both doses): 40%
Median progression‐free survival ([24]; overall): 66.5 days
Inhibition of in vivo IGF‐1‐induced tyrosine phosphorylation of IGF‐R [25]: inhibited
Protein bound [26]: 98.5–99.0%
GI50 [27]: 3.2 to 11 nM
inhibition at 0.1 µM [28]: 2.5%
